PvdQ acylase: P. aeruginosa PvdQ acylase inhibition | purified PvdQ acylase, fluorescence plate reader | inhibition, % at 10 µM | 0.063% of 340,000 active | AID 488965; in the data active = inhibition above about 30%, passing the limit was not always enough; inconclusive = no clear call, values can overlap the other calls
CDK5 p35 inh: blocks human CDK5/p35 kinase activity; Q00535+Q15078; Recombinant CDK5/p35, ADP-Glo luminescence, 60 min; inhibition, % at 10 µM; 0.01% of 330,000 active; AID 488839;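 active = highest replicate inhibition of at least 50% and at least 75% of replicates reaching 50%; inconclusive = only one of the two criteria met; inactive = both criteria failed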
Target sequence (Q00535 whole entry, looked up): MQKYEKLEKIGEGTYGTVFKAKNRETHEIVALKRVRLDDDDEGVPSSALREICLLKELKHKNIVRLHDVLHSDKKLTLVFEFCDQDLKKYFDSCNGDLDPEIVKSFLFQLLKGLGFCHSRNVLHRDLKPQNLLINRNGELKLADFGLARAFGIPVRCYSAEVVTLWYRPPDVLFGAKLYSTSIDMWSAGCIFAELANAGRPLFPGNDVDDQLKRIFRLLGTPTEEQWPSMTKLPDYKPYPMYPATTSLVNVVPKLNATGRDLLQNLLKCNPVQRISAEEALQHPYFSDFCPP
Target sequence (Q15078 whole entry, looked up): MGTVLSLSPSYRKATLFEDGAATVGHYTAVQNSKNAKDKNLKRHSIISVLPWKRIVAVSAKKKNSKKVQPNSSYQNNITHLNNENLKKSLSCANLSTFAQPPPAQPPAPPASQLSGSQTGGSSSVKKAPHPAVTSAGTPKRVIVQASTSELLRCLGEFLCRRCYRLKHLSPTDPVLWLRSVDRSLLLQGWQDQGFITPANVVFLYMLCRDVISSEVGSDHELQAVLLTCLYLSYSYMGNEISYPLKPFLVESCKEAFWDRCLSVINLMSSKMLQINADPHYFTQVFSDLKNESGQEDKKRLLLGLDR
CAL PDZ FP-1: blocks peptide binding to human CAL PDZ domain; Q9HD26; purified CAL PDZ, TMR-peptide fluorescence polarization, 1 h; inhibition, % at 20 µM; 0.02% of 330,000 active; AID 504414;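 active = highest replicate inhibition of at least 40%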
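Material: tagged CAL PDZ protein CerCALP, purified; buffer or medium: sodium phosphate/NaCl buffer pH 7.4 with TCEP, IgG, Thesit; also added: fluorescent TMR peptide probe; schedule: 1 h incubation at room temperature before polarization reading; technique: fluorescence polarization from S- and P-plane intensities, G-factor corrected; control set: unlabelled peptide and DMSO controls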
Vif inh: inhibitors of HIV Vif; 0.35% of 340,000 active; inhibition, % at 7.49 µM; HEK293T cells, Vif self-association by quenched fluorescence, imaging, 24 h; in the data active = inhibition above about 50%, passing the limit was not always enough; inconclusive = no clear call, values can overlap the other calls; inactive = below about 31%
Glyco luc inh: blocks N-linked glycosylation in D54 reporter cells. D54 ERlucT glycosylation luciferase reporter, 24 h; percent of 100 nM tunicamycin response. reporter increase, % at 12.5 µM. 0.23% of 360,000 active. AID 588692;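 active = mean luciferase reporter signal, scaled so untreated is 0 and the glycosylation-blocking control 100, at or above a set limit in every replicate; inconclusive = mean reaches the limit but not every replicate does; inactive = mean below the limit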;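 note: luciferase carries N-glycosylation sites so blocking glycosylation raises the light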
CAL PDZ FP-2: blocks peptide binding to the human CAL PDZ domain | 0.92% of 300,000 active | inhibition, % at 24.9 µM | purified CAL PDZ, TMR-peptide fluorescence polarization, 1 h | Q9HD26;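 active = mean inhibition of at least 30% with at least half of replicates also reaching 30%; inconclusive = no clear call, values can overlap the other calls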
Hits are given with their value; - = inactive; ? = inconclusive; . = no result shown; + = active, no number. The list is not random: actives were taken first. Their share in the collection is about 1.4%.

SMILES | PvdQ acylase | CDK5 p35 inh | CAL PDZ FP-1 | Vif inh | Glyco luc inh | CAL PDZ FP-2
COc1ccc(Nc2nc3ccccc3n3cnnc23)cc1 | - | - | - | - | - | 60
Cc1ccc(S(=O)(=O)N(C)CC(=O)N2CCCC2)cc1 | - | - | . | - | - | -
COc1ccc(OC)c(NC(=O)CSc2ccccc2)c1 | - | - | . | - | - | 54.4
CN(C)S(=O)(=O)c1cc(NC(=O)Cn2ccsc2=N)ccc1Cl | - | - | - | - | - | 101
Cc1ccc(Cn2c(=N)c(S(=O)(=O)c3ccc(Br)cc3)cc3c(=O)n4ccccc4nc32)cc1 | - | - | - | 53 | - | -
Cc1noc(C)c1-c1ccc2nc[nH]c(=O)c2c1 | - | - | - | - | - | -
CCc1cc2c(Sc3nc4ccccc4s3)ncnc2s1 | - | - | - | 89 | - | -
N#Cc1ccc(-c2cccnc2)nc1SCC(=O)c1ccccc1 | - | - | - | 173 | - | -
O=C(O)Cn1c(-c2ccccc2)cc2ccccc21 | - | - | - | - | - | 62
C[C@@H]1CN([C@H](C)CO)C(=O)c2cc(Br)cnc2O[C@@H]1CN(C)Cc1ccc(-c2ccccc2)cc1 | . | . | . | - | - | .
COc1ccc(OC)c(C2=Nn3c(nnc3-c3ccco3)SC2)c1 | - | - | - | - | - | .
O=[N+]([O-])c1ccc(NCCCc2ccccc2)cc1 | . | . | . | - | - | .
COc1ccccc1C(=O)COC(=O)C1(C)CC1(Cl)Cl (stereo unspecified) | - | - | - | 71 | - | -
Cc1cc(C(=O)N2CCCC(Nc3ccc(C(C)C)cc3)C2)nn1C (stereo unspecified) | - | - | - | - | - | -
COc1cc(OC)cc(C(=O)N[C@H](C(=O)OCC(=O)Nc2cccnc2Cl)C(C)C)c1 | - | - | - | - | - | -
CN(/C(=N\S(=O)(=O)c1ccccc1)C(F)(F)F)c1ccccc1 | - | - | - | 64.2 | - | .
CN(C)S(=O)(=O)c1ccc(Cl)c(C(=O)Nc2cccc3ncccc23)c1 | - | - | - | - | - | .
C=CCSC(=C(C#N)C#N)c1cc2c([nH]1)CCCC2 | - | - | - | - | 40 | -
Cc1ccccc1-n1nnnc1SCC(=O)c1c(N)n(C)c(=O)n(C)c1=O | - | - | - | - | - | 32
COc1ccc(OC)c(NC(=O)[C@H]2CC=CC[C@H]2C(=O)O)c1 | - | - | - | - | - | .
CC(C)(C)NC(=O)C[C@H]1C[C@H](C(=O)N2CCOCC2)[C@@]2(C)c3[nH]c4cc(-c5ccco5)ccc4c3CCN2C1=O | - | - | - | - | - | -
Cc1ccc(-n2c(CSc3nc(C)cc(C)n3)nnc2SCC(=O)NCc2ccco2)cc1 | - | - | - | - | - | 104
CC(C)(O)CN(C(=O)C(c1ccccc1)c1ccccc1)C1CCCCC1 | - | - | - | - | - | 31
CC(=O)NC1C(OCc2ccccc2)OC(CO)C(OC(C)=O)C1OC(C)=O (stereo unspecified) | - | - | - | - | - | 45.9
Cc1cccc(C)c1NC(=O)CN(C)C(=O)CN1C(=O)NC(C)(C)C1=O | - | - | - | - | - | -
SMILES | PvdQ acylase | CDK5 p35 inh | CAL PDZ FP-1 | Vif inh | Glyco luc inh | CAL PDZ FP-2
COCCn1c(SCc2ccc(F)cc2)nc2ccccc2c1=O | - | - | - | - | - | +
COc1ccc(NC2CCCN(C(=O)c3csc(C(C)C)n3)C2)cc1 (stereo unspecified) | - | - | - | - | - | 92.7
CCCCNC(=O)C1(C)CCCCN1C(=O)c1ccc(C#N)cc1 (stereo unspecified) | . | . | . | - | - | .
COc1ccc(CCNC(=O)Nc2cccs2)c(OC)c1 | - | - | - | - | - | -
O=C1CCCN1CC(O)CS(=O)(=O)Cc1ccccc1 (stereo unspecified) | - | - | . | - | - | 46.0
CCN1C(=O)NC(c2ccccc2)C1=O (stereo unspecified) | - | - | - | 81 | - | -
Cc1ccc(CNC(=O)COc2ccc(S(=O)(=O)N3CCOCC3)cc2)cc1 | - | - | - | - | - | .
Cc1cc(NC(=O)CSc2nnc(-c3ccncc3)n2Cc2ccccc2)n(-c2ccccc2)n1 | - | - | - | - | - | -
Cc1ccc(CS(=O)Cc2ccc(C(=O)NCC(C)c3ccccc3)o2)cc1 (stereo unspecified) | - | - | - | - | - | 82
NC1=NC(c2ccccc2C(F)(F)F)N(c2ccc(F)c(Cl)c2)C(N)=N1 (stereo unspecified) | - | - | - | - | - | -
O=C(/C=C/c1ccco1)Nc1ccc(Oc2ccc(Cl)cc2)cc1 | - | - | - | 62.8 | - | -
O=C(O)c1cc2c(cc1Cl)N1CCCCCC1=NS2(=O)=O | - | - | - | - | - | 50.8
O/N=C(\c1ccccc1)C(O)c1ccccc1 (stereo unspecified) | - | - | - | - | - | -
Cc1ccc(S(=O)(=O)/C(=C/Cl)NC(=O)c2ccccc2)cc1 | - | - | - | - | - | -
O=[N+]([O-])c1ccc(N/N=C/c2ccc(OCc3cccc4ccccc34)cc2)nc1 | - | - | - | 148.7 | - | -
Cc1ccn(CCC(=O)Nc2ccc3c(c2)OCO3)n1 | - | - | - | - | - | -
CCC(C)NC(=S)Nc1ccccc1 (stereo unspecified) | - | - | - | - | - | 75.5
CC(C)(C)C(=O)Nc1ccnn1C1CCN(C(=O)c2ccc(Cl)cc2F)CC1 | - | - | - | - | - | 44
COc1ccccc1CNC(=O)COC(=O)CCN1C(=O)C2CC=CCC2C1=O (stereo unspecified) | . | . | . | - | - | .
CCCn1cnc2c(SCCc3ccccc3)nc(N)nc21 | - | - | . | - | - | 53.9
Cc1cccc(S(=O)(=O)NC(=O)C2(C)CCN2C(=O)Cc2ccc(C(C)(C)C)cc2)c1 (stereo unspecified) | . | . | . | - | - | .
O=[N+]([O-])c1ccc(NN=Cc2ccc(O)cc2O)nc1 | - | - | - | - | - | 47.8
O=C1CC2c3ccccc3C1C1C(=O)N(Cc3ccccc3)C(=O)C21 (stereo unspecified) | - | - | - | - | - | 35
CC(C(=O)NCC1CCCO1)N1C(=O)C2C3CC(C(Br)C3Br)C2C1=O (stereo unspecified) | - | - | - | - | - | 109.3
C=CCNC(=O)N1CCC(c2nc3ccccc3s2)CC1 | - | - | - | - | - | -
COc1cc(C(=O)NCCCNC(=O)c2cc(OC)c(OC)c(OC)c2)cc(OC)c1OC | . | . | . | - | - | .
Cc1cccc(C(=O)NNC(=O)c2ccc(F)cc2)c1 | - | - | - | - | - | -

From PubChem BioAssay
